Source: PubChem BioAssay (The Scripps Research Institute Molecular Screening Center)
In the library only some 4.2% were active in any assay of this set; here they are far more common.
CHO parental Ca: counter-screen: ATP calcium response change in parental CHO cells; parental CHO-K1, ATP-induced calcium, Fluo-8 fluorescence; inhibition, % at 5.6 µM; 0.63% of 330,000 active; AID 463079;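 active means inhibition above that plate's mean sample inhibition plus 3 SD, cut at about 26% in these data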;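 further: 0% = ATP-challenged DMSO wells and 100% = DMSO wells without ATP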
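Assay system: parental CHO cells; Read-out basis: percent inhibition of ATP-evoked calcium rise, normalized to controls; Benchmarks: ATP and no-ATP DMSO wells; Compound dosing: single nominal dose of 5.6 µM per compound; Signal: Fluo-8 calcium dye fluorescence; Also added: ATP as calcium-mobilizing challenge; Repeats: singlicate.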
TAAR1 antag: antagonists of human TAAR1. Q96RJ0. CHO RD-HGA16 TAAR1, Fluo-8 calcium fluorescence, antagonist. inhibition, % at 3 µM. 1.5% of 360,000 active;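 active means inhibition above a per-plate cutoff, the mean inhibition of test compounds on that plate plus 3 SD, cut at about 49% in these data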;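 further: 0% = DMSO plus EC80 beta-PEA response and 100% = DMSO alone without agonist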
Target sequence (Q96RJ0 whole entry, looked up): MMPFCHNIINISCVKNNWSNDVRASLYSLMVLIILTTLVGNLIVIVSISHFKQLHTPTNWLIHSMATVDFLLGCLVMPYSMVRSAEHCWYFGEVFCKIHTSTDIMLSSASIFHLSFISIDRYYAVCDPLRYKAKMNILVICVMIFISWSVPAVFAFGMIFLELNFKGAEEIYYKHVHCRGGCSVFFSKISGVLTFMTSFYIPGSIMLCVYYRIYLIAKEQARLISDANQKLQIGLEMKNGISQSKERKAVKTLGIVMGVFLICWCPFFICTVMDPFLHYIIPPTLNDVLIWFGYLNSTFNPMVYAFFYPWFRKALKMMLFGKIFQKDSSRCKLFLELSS
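test system = CHO RD-HGA16 cells bearing hTAAR1 | replication = singlicate | controls = DMSO-only wells and EC80 β-PEA-stimulated wells | reagent = EC80 β-phenethylamine stimulus | read-out basis = percent inhibition of PEA-evoked calcium signal, max/basal emission ratio | schedule = seeding 17-24 h prior, 75-min 37 °C, 30-min RT dye loading | signal = kinetic Fluo-8 calcium fluorescence measurement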
GalR3 antag: human GalR3 antagonism; inhibition, % at 3 µM; HEK293 GalR3-CNG cAMP membrane potential fluorescence; galR3 body fused to GalR1 C-terminus; 0.44% of 360,000 active;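 active means inhibition above the screen-wide average plus 3 SD, cut at about 13% in these data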;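 further: forskolin and galanin both at EC90 stimulate the cells; cAMP rise reported by CNG channel membrane potential dye signal; 0% = forskolin plus galanin with DMSO and 100% = forskolin alone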
OX1R antag-1: blocks the human orexin 1 receptor; AID 485270; inhibition, % at 6.6 µM; O43613; 1.8% of 330,000 active; OX1R-expressing cells, FRET antagonist read-out; in the data active means inhibition mostly above about 38%, no sharp cut-off; inactive means mostly below about 40%;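 further: 0% = agonist challenge alone and 100% = reference antagonist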
Target sequence (O43613 whole entry, looked up): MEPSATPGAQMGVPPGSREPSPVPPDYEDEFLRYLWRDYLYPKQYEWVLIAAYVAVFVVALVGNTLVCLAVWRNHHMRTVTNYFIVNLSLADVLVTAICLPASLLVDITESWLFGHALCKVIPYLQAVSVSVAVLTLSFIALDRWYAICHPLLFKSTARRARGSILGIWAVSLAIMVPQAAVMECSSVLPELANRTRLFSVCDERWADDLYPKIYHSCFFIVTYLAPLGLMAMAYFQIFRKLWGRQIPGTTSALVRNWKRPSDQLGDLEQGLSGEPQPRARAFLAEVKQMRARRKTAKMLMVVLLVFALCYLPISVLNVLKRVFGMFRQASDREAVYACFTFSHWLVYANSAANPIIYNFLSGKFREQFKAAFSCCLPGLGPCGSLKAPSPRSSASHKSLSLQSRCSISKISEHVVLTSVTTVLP
TAAR1 ag: agonists of human TAAR1. AID 624467. Q96RJ0. CHO RD-HGA16 TAAR1, Fluo-8 calcium fluorescence; vehicle wells 0%, saturating PEA agonist 100%. 0.99% of 360,000 active. activation, % at 3 µM;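 active means activation above the mean activation of all test compounds in the run plus 3 SD, cut at about 38% in these data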
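Test system: RD-HGA16 (CHO) cells co-expressing Gα16 and hTAAR1 / Benchmarks: DMSO vehicle as 0%, PEA at EC100 as 100% / Repeats: no replicates (n 1) / Measure: % activation from peak over basal fluorescence ratio, DMSO-to-PEA scaled / Timing: 17-24 h plating, Fluo-8 75 min 37 °C, 30 min RT / Technique: kinetic Fluo-8 calcium fluorescence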
OX1R antag-2: blocks the human orexin 1 receptor. O43613. inhibition, % at 5 µM. 0.43% of 330,000 active. CHO/OX1R cells, Fluo-8 calcium fluorescence, orexin A;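 active means inhibition above its plate's threshold, mean inhibition of all tested compounds on the plate plus 3 SD, cut at about 37% in these data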;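 further: 0% = orexin A challenge wells and 100% = SB-334867-A antagonist wells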
nonsel antag count: nonselective antagonist in TAAR1 antagonist counter-screen; inhibition, % at 3 µM; shares compounds with TAAR1 antag; AID 651780; 77% of 2,400 active; counterscreen cell line, calcium fluorescence, antagonist mode; in the data active means inhibition above about 22%;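 further: CHO-Ga16 host cells stimulated with ATP at an EC80 level; 0% = agonist EC80 plus vehicle and 100% = vehicle without agonist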
TAAR1 antag conf: confirmation of human TAAR1 antagonists. shares compounds with TAAR1 antag. inhibition, % at 3 µM. 40% of 2,400 active. TAAR1-expressing cells, fluorescence antagonist read-out; in the data active means inhibition above about 49%;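 further: CHO-Ga16 host cells challenged with agonist PEA near its EC80; 0% = agonist at EC80 plus vehicle and 100% = vehicle with no agonist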
Ga16 nonsel ag: nonselective Ga16 agonism, counter-screen; 18% of 2,400 active; activation, % at 3 µM; Ga16-expressing cells, calcium fluorescence, agonist counterscreen; shares compounds with TAAR1 antag; AID 651953; in the data active means activation above about 12%;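 further: 0% = vehicle wells and 100% = saturating stimulus response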
TAAR1 ag count: TAAR1 agonism, antagonist counter-screen | shares compounds with TAAR1 antag | hTAAR1 cell line, fluorescence activation, agonist mode | activation, % at 3 µM | 2% of 2,400 active | AID 651955; in the data active means activation above about 37%;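 further: CHO cells stably expressing TAAR1 with calcium dye readout; 0% = DMSO vehicle and 100% = full agonist response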
An asterisk follows results filed as active; / = no result shown.

SMILES | CHO parental Ca | TAAR1 antag | GalR3 antag | OX1R antag-1 | TAAR1 ag | OX1R antag-2 | nonsel antag count | TAAR1 antag conf | Ga16 nonsel ag | TAAR1 ag count
O=C(COc1cccc(NC(=O)c2cccc([N+](=O)[O-])c2)c1)c1ccc(F)cc1 | 0 | 78* | -1 | 22 | 27 | 1 | 38* | 58* | 12* | 20
CC(NCC(=O)Nc1ccccc1C(=O)NC1CC1)c1cccs1 (stereo not drawn) | -17 | 14 | -6 | 29 | 2 | -9 | / | / | / | /
O=C(Nc1ccc(F)cc1F)N1CCCN(c2ccc(C(F)(F)F)cn2)CC1 | -20 | -8 | -7 | 5 | 0 | -21 | / | / | / | /
CN(C)c1ccc(/C=N/NC(=O)c2nnn(-c3nonc3N)c2CN(C)c2ccccc2)cc1 | 0 | 15 | -7 | 26 | 2 | 2 | / | / | / | /
COc1ccc(NC(=O)CC2C(=O)N(C)C(=S)N2CCc2ccc(F)cc2)cc1 (stereo not drawn) | -3 | 58* | -2 | 2 | 19 | -14 | 31* | 50* | 14* | 11
CCO[C@@H]1OC(C(=O)NCc2ccccc2)=C[C@H](c2ccc3c(c2)OCO3)[C@H]1CCCO | -17 | -11 | -4 | 14 | 10 | -29 | / | / | / | /
CC(C)c1c(C(=O)N/N=C/c2c[nH]c3ccccc23)nnn1-c1nonc1N | 25 | 75* | -2 | 3 | 33 | 25 | 40* | 62* | 18* | 18
CC(=O)c1cccc(N(C(=O)c2ccccn2)C(C(=O)NC2CCCCC2)c2ccccc2)c1 (stereo not drawn) | -23 | 12 | -7 | 21 | -1 | -29 | / | / | / | /
CC(C)[C@H](NC(=O)NC1CCCc2ccccc21)C(=O)O (stereo partly drawn) | -6 | 4 | -6 | 8 | 15 | -23 | / | / | / | /
OC(CNC1CCCC1)COc1ccc(-c2ccccc2)cc1 (stereo not drawn) | -3 | 1 | -6 | 5 | 13 | 2 | / | / | / | /
O=C(Nc1ccccc1Cl)Nc1ccccc1Cl | -9 | -45 | -1 | 14 | -3 | -29 | / | / | / | /
O=c1c(=O)n2c(nn1Cc1ccc(F)cc1)sc1ccccc12 | -13 | -13 | -2 | -1 | 0 | 2 | / | / | / | /
COC(=O)c1sc2ncccc2c1OCc1c(Cl)cccc1Cl | -12 | 15 | -3 | 20 | 12 | -22 | / | / | / | /
O=C(Nc1ccc(S(=O)(=O)N2CCCCC2c2cccnc2)cc1)c1ccccc1F (stereo not drawn) | -10 | 56* | -4 | 39 | 12 | -10 | 27* | 34 | 10 | 9
O=C(CSc1nc(-c2ccccc2)nc2ccc(F)cc12)Nc1cccc(C(=O)O)c1 | 10 | 63* | -1 | 2 | 22 | 13 | 31* | 49* | 7 | 13
COc1cc(-c2cc(C(=O)Nc3cccc(S(=O)(=O)N(C)C)c3)c3ccccc3n2)cc(OC)c1OC | 1 | 54* | -8 | 14 | 16 | -11 | 34* | 49* | 9 | 10
CC(C)(C)OC(=O)NCc1ccc(CNC(=O)c2nc[nH]c2C(=O)N2CCN(C(=O)OC(C)(C)C)CC2)cc1 | -21 | 61* | -2 | 0 | 26 | -23 | 35* | 52* | 16* | 19
C(=N\Nc1nc(Nc2ccccc2)nc(Nc2ccccc2)n1)/c1cccnc1 | -17 | 57* | -8 | 30 | 9 | -22 | 25* | 46 | 5 | 1
CC1Nc2ncnc(N3CCN(c4ccccc4)CC3)c2N(Cc2ccc(Cl)cc2)C1=O (stereo not drawn) | -9 | 53* | -7 | 13 | 26 | -21 | 22* | 38 | 7 | 8
COc1cccc2sc3ccc(C#CC4(N)CCCCC4)cc3c(=O)c12 | -14 | 17 | 0 | 6 | 18 | -7 | / | / | / | /
Cc1ccc(C)c(N2CCN(C(=O)CCc3nc(-c4ccccc4C)no3)CC2)c1 | -32 | 14 | -4 | 18 | 0 | -8 | / | / | / | /
Cc1sc2ncnc(N3CCC(C(=O)NNC(=O)COc4ccccc4F)CC3)c2c1C | -10 | 65* | -3 | 16 | 17 | -21 | 31* | 47 | 10 | 27
NC(=O)c1nsc(C(=O)N(c2ccc(F)cc2)C(C(=O)NCC2CCCO2)c2ccc3ncccc3c2)c1N (stereo not drawn) | -13 | 49* | -7 | 33 | 13 | -14 | 25* | 33 | 6 | 6
COc1ccc(-c2csc(N3CCN(c4cc(C)nc5ccccc45)CC3)n2)cc1OC | -29 | 60* | -7 | 29 | 7 | -37 | 27* | 43 | 6 | 7
COc1cccc(N=c2oc3cc(O)ccc3cc2C(=O)NCC2CCCO2)c1 (stereo not drawn) | -6 | 58* | -7 | 10 | 13 | -3 | 35* | 55* | 11 | 18
SMILES | CHO parental Ca | TAAR1 antag | GalR3 antag | OX1R antag-1 | TAAR1 ag | OX1R antag-2 | nonsel antag count | TAAR1 antag conf | Ga16 nonsel ag | TAAR1 ag count
COc1ccccc1Nc1nnc(SCc2cc(=O)n3cc(C)ccc3n2)s1 | -13 | 69* | 2 | 19 | 16 | -15 | 30* | 45 | 9 | 7
O=C(NCc1cccnc1)/C(=C/c1ccc(-c2cccc(C(F)(F)F)c2)o1)NC(=O)c1ccccc1 | -18 | 28 | 5 | 15 | 18 | -24 | / | / | / | /
CCC1CN(C(=O)N2CCC(C(=O)NCc3ccco3)CC2)c2cc(C)ccc2O1 (stereo not drawn) | -18 | 50* | -10 | 24 | 14 | -30 | 28* | 49* | 9 | 9
Cc1ccc(-n2nnc3c(=O)n(Cc4cccc(C)c4)cnc32)cc1 | -5 | -11 | / | 1 | 1 | -16 | / | / | / | /
CCOc1ccc(C(=O)Nc2ccccc2N2CCN(C(=O)c3ccccc3)CC2)cc1[N+](=O)[O-] | -14 | 67* | 0 | 8 | 8 | -9 | 25* | 45 | 8 | 8
CN(C)CCNC(=O)C(=O)NCC1CCCN1S(=O)(=O)c1cccs1 (stereo not drawn) | -4 | 9 | -3 | 13 | 4 | -6 | / | / | / | /
COc1ccc(-c2cc(C(=O)Nc3cccc(S(=O)(=O)NCc4ccco4)c3)c3ccccc3n2)cc1OC | 0 | 75* | -4 | 26 | 15 | -1 | 37* | 57* | 9 | 7
